Assay outcomes from PubChem BioAssay.
Most compounds without a hit are left out; they make up all but 1.6% or so of the library.
MBD2 DNA inh: inhibitors of MBD2 binding to methylated DNA, primary screen, biochemical, TR-FRET, DNA-binding domain, human | Methyl-CpG-binding domain protein 2 (Homo sapiens), Q9UBB5 | MBD2 binding to methylated oligonucleotide | inhibition, % at 4.4 µM | 370,000 tested, 0.31% active; in the data active = inhibition above about 13%
TDP2 absorb: human TDP2 enzyme inhibitors, primary screen, biochemical, epi absorbance, recombinant enzyme; T5PNP hydrolysis, p-nitrophenol absorbance 415 nm; 370,000 tested, 0.34% active; Tyrosyl-DNA phosphodiesterase 2 (Homo sapiens), O95551; inhibition, % at 12.8 µM;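 active = inhibition above the mean of all tested compounds plus 3 SD, set per campaign, cut at about 25% in these data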;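 note: 0% = DMSO with enzyme and 100% = buffer with substrate but no TDP2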
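Test system: human TDP2 enzyme; Input: 120 nM TDP2 per well; Buffer or medium: Mg2+-containing Tris-HCl buffer, pH 7.5; Reagent: 5 mM T5PNP; Dosing: 12.8 µM single point, 1% DMSO; Incubation: reaction 2 h, 37 °C; Detection: p-Nitrophenol epi absorbance; Read-out: % inhibition relative to enzyme-containing and enzyme-free wells; Replicates: single well per compound.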
LEDGF integ inh: blockers of LEDGF/p75-dependent integrase strand transfer – biochemical, TR-FRET, high throughput, primary screen; HIV-1 integrase (with human LEDGF/p75); TR-FRET IN-LEDGF/p75 DNA integration, Eu/Cy5; inhibition, % at 3.7 µM; 370,000 tested, 0.64% active;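 active = inhibition above the screen-wide mean plus 3 SD, cut at about 13% in these data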;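 note: signal is the Cy5 over europium emission ratio at 671 and 618 nm; 0% = plate median of compound wells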
UHRF1 binding: UHRF1 methylated DNA binding inhibitors, primary screen, counter-screen for MBD2 inhibitor project, biochemical, TR-FRET, human UHRF1, single concentration | 370,000 tested, 0.75% active | inhibition, % at 4.4 µM | E3 ubiquitin-protein ligase UHRF1 (Homo sapiens), Q96T88 | UHRF1 binding to methylated oligo;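 note: UHRF1 SRA domain binding a hemimethylated CpG hairpin DNA probe; 0% = median of test compound wells and 100% = reference inhibitor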
UHRF1 DNA bind: UHRF1 methylated DNA binding inhibitors, counter-screen for MBD2 inhibitor project, biochemical, TR-FRET, human UHRF1; UHRF1 binding to methylated oligonucleotide; shares compounds with MBD2 DNA inh; 1,000 tested, 25% active; inhibition, % at 4.4 µM;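 note: UHRF1 SRA domain binding a labeled hemimethylated CpG hairpin DNA; 0% = vehicle only and 100% = reference inhibitor with vehicle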
MBD2 confirm: inhibitors of MBD2 binding to methylated DNA, confirmation, biochemical, TR-FRET, DNA-binding domain, human. shares compounds with MBD2 DNA inh. TR-FRET MBD2-DBD binding to methylated oligonucleotide. inhibition, % at 4.4 µM. 1,000 tested, 26% active; in the data active = inhibition above about 14%
Numbers without * were called inactive; . = not tested or not shown. Cut-off read from the data, not from the text of the source, unless noted: active = inhibition above about 21%; inactive = the rest.

SMILES | MBD2 DNA inh | TDP2 absorb | LEDGF integ inh | UHRF1 binding | UHRF1 DNA bind | MBD2 confirm
CN(C)S(=O)(=O)c1ccc(NC(=O)CN2CCCCCC2)cc1 | 0 | 8 | -2 | 1 | . | .
N#Cc1c(-c2ccccc2Cl)c2c([nH]c1=O)-c1ccccc1OC2 | 21* | -8 | 2 | 2 | 4 | 2
CC(C)Oc1ccc2nnnn2n1 | 14* | 8 | 0 | 22* | 9 | 4
Cc1nnc(NC(=O)CC(C)c2ccccc2)s1 (stereo not given) | 2 | -3 | -2 | 1 | . | .
O=C(CSc1nc2[nH]c(=O)cc(O)c2s1)Nc1nccs1 | -2 | 2 | -4 | 6 | . | .
Cc1cc(C)c2c(N)c3cccc(C)c3nc2n1 | 25* | 4 | -4 | 29* | 38* | 41*
COc1ccc(C(=O)NNC(=O)CCC(=O)NNC(=O)c2ccc(OC)cc2)cc1 | 0 | 6 | 1 | 12 | . | .
CC(C)Oc1ccc(C(CCNCc2ccc(O)cc2)c2ccccc2)cc1 (stereo not given) | 65* | -13 | -3 | -2 | 3 | 6
CN(C)[C@H]1CCN(c2ccc3c(c2)O[C@@H]2CCN(C2)S3(=O)=O)C1 | 18* | 4 | 0 | 16 | 9 | 7
COc1ccc(-c2[nH]nc3oc(=O)cc(C)c23)cc1 | 14* | -8 | -2 | 20 | 3 | 1
O=C1Nc2ccccc2C1Cc1ccccn1 (stereo not given) | 1 | 17 | 1 | 0 | . | .
COc1cccc(NC(=S)N2CCN(Cc3ccccc3)CC2)c1 | 17* | -2 | 8 | -6 | 4 | 2
COc1cccc2c1C(=O)c1c(O)c3c(c(O)c1C2=O)CC(O)(C(=O)CO)CC3OC1CC(N(C)C)C(O)C(C)O1 (stereo not given) | 113* | 0 | 13 | 97* | 99* | 111*
CCc1ccc(-c2csc(-c3c[nH]c4ccccc34)n2)cc1 | 1 | -5 | -1 | 3 | . | .
COCCNc1ncnc2c1ncn2[C@H]1CN(Cc2ccco2)C[C@@H](CO)O1 | 24* | 2 | -2 | 0 | 7 | 2
COc1cnc(-c2ccccc2)nc1Sc1ccccc1 | 2 | -8 | -1 | 5 | . | .
CC(C)(C)Nc1scc(-c2ccccc2)[n+]1-c1ccccc1 | 18* | 15 | 0 | 5 | 8 | 3
COc1cc(OC)cc(C(=O)Nc2ccc3c(c2)CCCN3C(=O)c2cccs2)c1 | 25* | 9 | 0 | -3 | 3 | 3
CCOc1ccc(NC(=O)c2cccc(-n3cccc3)c2)cc1S(=O)(=O)N1CCOCC1 | 31* | 10 | 6 | 54* | 77* | 68*
Cc1ccccc1-c1ccccc1N | -3 | -15 | 2 | -2 | . | .
Cc1cc(F)cc(-c2cc(C(=O)NCc3ccc(C(F)(F)F)cc3)[nH]n2)c1 | -5 | 6 | 3 | -1 | . | .
O=C(CSc1nnc(Nc2ccccc2)s1)NCc1ccco1 | 1 | -1 | -1 | -1 | . | .
Cc1cnn(-c2cc(Oc3ccccc3)ncn2)c1 | 16* | 0 | 0 | 1 | 1 | 4
Cc1cccc(N2C(=O)CC(Sc3nc(C)c4c(n3)CCCC4)C2=O)c1 (stereo not given) | 14* | -3 | 0 | 1 | 4 | 5
